This excerpt belongs to a sample that is enriched for hits.
RORA inh = RORA (human) inhibition; AID 561; CHO-K1 Gal4-RORA LBD luciferase reporter, luminescence; 65,000 compounds, 0.43% hits; inhibition, % at 10 µM; P35398;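 active = inhibition above the mean of all tested compounds plus 3 SD, cut at about 52% in these data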;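 note: 0% = RORA-transfected cells with DMSO and 100% = mock-transfected cells lacking RORA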
Target sequence (P35398 whole entry, looked up, the tested form may be a part): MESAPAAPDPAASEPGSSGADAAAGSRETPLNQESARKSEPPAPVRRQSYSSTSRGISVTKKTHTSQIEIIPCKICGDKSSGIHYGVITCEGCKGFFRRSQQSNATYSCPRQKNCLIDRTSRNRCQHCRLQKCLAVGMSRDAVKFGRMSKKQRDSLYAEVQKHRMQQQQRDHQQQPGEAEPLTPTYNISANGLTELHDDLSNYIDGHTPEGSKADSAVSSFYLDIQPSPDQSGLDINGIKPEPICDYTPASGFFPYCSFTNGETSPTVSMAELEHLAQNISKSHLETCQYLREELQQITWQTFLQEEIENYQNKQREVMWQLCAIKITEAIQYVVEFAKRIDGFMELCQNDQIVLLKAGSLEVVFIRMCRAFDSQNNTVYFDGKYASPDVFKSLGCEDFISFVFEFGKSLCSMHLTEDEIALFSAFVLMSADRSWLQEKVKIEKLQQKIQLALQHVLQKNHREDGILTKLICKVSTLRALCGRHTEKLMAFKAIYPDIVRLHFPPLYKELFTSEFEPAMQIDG
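Material: transiently transfected CHO-K1 cells, Gal4-DBD/human RORA-LBD fusion plus 5xGal4-luciferase reporter; doses: single concentration per compound, 10 µM final; incubation: 20 h at 37 °C; detection: luminescence from basal luciferase reporter expression; read-out: % inhibition of basal luciferase versus +RORA/-RORA DMSO controls; replication: tested once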
* marks the source's active call; other numbers are inactive results.

SMILES | RORA inh
CCOC(=O)c1cnn(-c2ccccn2)c1N | -53
Cc1nnc(SCC(=O)Nc2ccc3c(c2)COC3=O)n1-c1ccccc1 | 6
CC(C)OCCCNC(=O)C1CCC(=O)N1C(C)C (stereo unspecified) | 16
c1ccc(-c2cn3c4c(sc3n2)CCCC4)cc1 | 74*
CCc1ccc(-n2c(O)cnc2Nc2nc(C)cc(C)n2)cc1 | -4
CC(=O)C(C)Oc1ccc2c3c(c(=O)oc2c1C)CCCC3 (stereo unspecified) | -59
C=CCOc1nc2c(c(=O)n(C)c(=O)n2C)n1Cc1ccc(Cl)cc1 | 58*
CCOc1ccc(-c2cc(CCCC(=O)NCCCOC)no2)cc1 | 58*
CC1CCCN(S(=O)(=O)c2ccc3c(c2)CCN3C(=O)C2CCC2)C1 (stereo unspecified) | 13
Cc1cc(C)n(-c2c(F)c(F)c(CN3CCOCC3)c(F)c2F)n1 | 1
CC1(C)N=C(c2ccc(Cl)cc2Cl)C(=O)N1 | -9
O=C(Nc1ccc2oc(=O)ccc2c1)c1ccco1 | -27
Cn1c(=O)c2c3c(sc2n2c(SCC(=O)c4ccc(Cl)cc4)nnc12)COC(C)(C)C3 | 7
CCOC(=O)c1[nH]c(C)c(C(=O)Nc2cccc(Cl)c2C)c1C | -64
CC1(C)CC(=O)c2cnc(NC(=O)C3CCCC3)nc2C1 | -7
CCCc1cc(NCCN2CCOCC2)n2c(nc3ccccc32)c1C#N | -6
O=C(CC1Oc2ccccc2NC1=O)NCc1ccccc1 (stereo unspecified) | 4
CCOC(=O)c1c(C)[nH]c(C(=O)COC(=O)CNC(=O)C2CCCCC2)c1C | 23
C=CCSc1nc2ccccc2n1Cc1nnc(-c2cccs2)o1 | 18
Nc1nc(Cl)nc2c1ncn2[C@H]1C[C@H](O)[C@@H](CO)O1 | 69*
Cc1noc(C)c1C(=O)OCC(=O)c1cc(C)n(Cc2ccccc2Cl)c1C | -49
NC(=O)C1CCN(C(=O)c2cc(S(=O)(=O)N3CCOCC3)c(Cl)cc2Cl)CC1 | 7
COc1cccc(N2CCN(c3ncnc4c3[nH]c3ccc(F)cc34)CC2C)c1 (stereo unspecified) | 95*
CCCCNc1cc(=O)n(C)c(=O)[nH]1 | 4
Cc1cc(N2CCCCC2)n2ncc(-c3ccc(Cl)cc3)c2n1 | -87
SMILES | RORA inh
COc1ccc(-c2nsc3c(N4CCN(S(=O)(=O)c5ccccc5)CC4)ncnc23)cc1 | 14
O=C(CCc1ccc(S(=O)(=O)N2CCOCC2)cc1)NCCCN1CCCC1=O | 1
O=S(=O)(c1ccc(NC2CCCCC2)cc1)N1CCOCC1 | 12
Cc1nn(-c2ccccc2)c(Cl)c1C(=O)N1CCN(c2ncnc3c2cnn3-c2ccccc2)CC1 | 37
Cc1c(C(=O)NCc2cccnc2)sc2nc(-c3ccccc3)cn12 | -54
O=c1oc2ccccc2n1CSc1nc2ccccc2s1 | -66
c1csc(CCNc2ncnc3sc4c(c23)CCC4)c1 | 72*
COc1cccc(C2C(C(=O)c3ccco3)=C(O)C(=O)N2CCCN2CCOCC2)c1OC (stereo unspecified) | 5
CCCCOc1ccc(S(=O)(=O)N2CCCCCC2)cc1 | -12
CCNc1nc(-c2ccc(Cl)cc2)cs1 | -50
CCCCn1nnc(NC(=O)CC23CC4CC(CC(C4)C2)C3)n1 | 18
COc1ccc(OC)c(-c2cc(C(=O)NCc3ccco3)no2)c1 | 8
Cc1ccc(-n2ncc3c(N4CCC(C(N)=O)CC4)ncnc32)c(C)c1 | 15
CCc1nn2c(=O)cc(N3CCN(c4cc(C)nc5ccccc45)CC3)nc2s1 | -1
Cn1nc(CC(=O)Nc2ccc3c(c2)OCCO3)c2ccccc2c1=O | 75*
COc1ccc2c(c1)[nH]c1c(N3CCN(Cc4ccc5c(c4)OCO5)CC3)ncnc12 | 72*
CC(=O)Nc1ccc(SCC(=O)c2cc(C)n(Cc3cccs3)c2C)cc1 | 67*
COc1ccc(C(=O)Nn2c(SCC(=O)NCc3ccco3)nc3ccccc3c2=O)cc1 | 59*
CCOc1ccc(-c2nnc(SCC(=O)N3CCN(c4ccccc4)CC3)o2)cc1 | -8
CCCCc1ccc(NC(=O)C2CCCO2)cc1 (stereo unspecified) | -76
Cc1cc(C)n(CCn2nc(C)cc2C)n1 | -12
CCCCCn1c(CN2CCN(Cc3ccccc3)CC2)nc2c1c(=O)n(C)c(=O)n2C | 12
Brc1ccc(-c2nc(-c3ccccc3)no2)o1 | -68
O=C(C1CC(=O)N(c2ccccc2)C1)N1CCN(C2=NS(=O)(=O)c3ccccc32)CC1 (stereo unspecified) | 8
Cc1ccc(-n2nnnc2SCC(=O)N2CCN(C(=O)c3ccco3)CC2)c(C)c1 | 1
SMILES | RORA inh
COCCn1c(C)cc(C(=O)COC(=O)c2n[nH]c3ccccc23)c1C | 58*
Cc1cc(C)n(S(=O)(=O)c2ccc3ccccc3c2)n1 | 18
COc1ccc2c(c1OC)C(=O)N1C2SC[C@H]1C(=O)NC1CC(C)(C)NC(C)(C)C1 (stereo partly specified) | 8
COc1cccc(N2CCN(c3ncnc4c3[nH]c3ccccc34)CC2C)c1 (stereo unspecified) | 95*
Cc1cccc(-n2ncc3c(N4CCC5(CC4)OCCO5)ncnc32)c1 | -49
COc1cccc2c1C(=O)c1c(O)c3c(c(O)c1C2=O)C[C@@](O)(C(C)=O)C[C@@H]3O[C@H]1C[C@H](N)[C@H](O)[C@H](C)O1 | 78*
COC(=O)c1ccc(NC(=O)C2CCCN(S(=O)(=O)c3cnc[nH]3)C2)cc1 (stereo unspecified) | 6
Cc1ccccc1C(=O)/C=C1\NC(=O)CS1 | 16
CC(C)NC(=O)c1cc(=O)n(C)c(=O)n1C | -1
CCOc1cc(C(=O)CSc2nnc(CNc3ccc(Cl)cc3)o2)ccc1NC(=O)CC | 54*
CCC(C)(C)n1nnnc1C(c1ccc(N(C)C)cc1)N1CCN(C2CCCCC2)CC1 (stereo unspecified) | -14
CSc1nnc(Cn2c(=O)sc3ccccc32)n1-c1ccccc1C | 5
Cc1ccc2oc(Nc3nc(C)cc(C)n3)nc2c1 | -52
Cc1occc1-c1nnc(SCC(=O)N2c3ccccc3CCc3ccccc32)n1C | 6
c1ccc(-n2nc3c(ccc4cnnc43)[nH]2)cc1 | -55
Cc1cc(/C=c2/sc3nc4ccccc4n3c2=O)c(C)n1-c1ccccn1 | 87*
CCN1C(=O)NC(c2cccnc2)C(C(=O)OC)=C1C (stereo unspecified) | 15
CC(C)C(=O)N1CCN(C2=NS(=O)(=O)c3ccccc32)CC1 | 16
O=C(Cn1ccc2ccccc2c1=O)N1CCN(Cc2ccc3c(c2)OCO3)CC1 | -8
COc1ccccc1N1CCN(C(=O)c2cccc(N3C(=O)NC4CC3(C)Oc3ccccc34)c2)CC1 (stereo unspecified) | -3
Cc1cccc2c1NC(C)CC2C (stereo unspecified) | 9
CCCc1ccc(-c2ccc(F)c(N)c2)nc1 | 69*
O=C(CSc1nc2ccccc2c(=O)n1Cc1ccco1)c1ccc(F)cc1 | -11
CC1CCc2ccccc2N1C(=O)c1cccs1 (stereo unspecified) | 2
CC(=O)Nc1nc2cc3c(cc2s1)OCO3 | -72
SMILES | RORA inh
O=S(=O)(c1ccc(S(=O)(=O)N2CCCC2)cc1)N1CCCCCC1 | -10
c1ccc(Nc2nc3ccccc3[nH]2)nc1 | -79
CC1CC(C)CN(C(=O)CSc2nnc(-c3ccc(Cl)s3)o2)C1 (stereo unspecified) | -10
Cc1csc(SCc2ccccc2C(=O)O)n1 | -13
COc1nc(-c2ccccc2)cc(-c2ccc(OC)c(OC)c2)n1 | -13
Cc1oc(-c2ccc3c(c2)OCCO3)cc1C(=O)O | 75*
Cc1cccc(-n2ncc3c(N(CCO)CCO)ncnc32)c1 | -68
CC(=O)OC1=C(C#N)Cn2ccc3cccc1c32 | -4
O=C(Nc1ccccc1)Nc1cccc2cccnc12 | -86
COc1ccc2nc(NCc3ccccc3)[nH]c2c1 | -52
CC(=O)c1ccc(N2CCN(c3ccc(C(F)(F)F)cn3)CC2)cc1 | 54*

From PubChem
